According to article PMC6175042 (Journal of nuclear medicine : official publication, Society …, 2018):
Each block holds one compound with its values, some of them ahead of it.

How the values were obtained:
[1] = system: αvβ3 integrin-negative FaDu xenograft tumours (αvβ3 integrin expressed solely on neovasculature); experiment: Ex vivo biodistribution in mice with FaDu xenografts; conditions: i.v. 0.5 nmol/mouse, 1 h post injection, n=5; for Tumour uptake, FaDu: mean ± SD; for Tumour-to-blood ratio, FaDu / Tumour-to-duodenum ratio / Tumour-to-heart ratio / Tumour-to-kidneys ratio / Tumour-to-liver ratio / Tumour-to-lung ratio / Tumour-to-muscle ratio / Tumour-to-pancreas ratio / Tumour-to-spleen ratio / Tumour-to-stomach ratio: FaDu
[2] = as above; conditions: female, BALB/c nude (BALB/c nu/nu/Foxn1nu), mouse, salivary glands, iv, 0.5 nmol/mouse
[3] = system: αvβ3 integrin-positive SK-RC-52 xenograft tumours; experiment: Ex vivo biodistribution in mice with SK-RC-52 xenografts; conditions: i.v. 0.5 nmol/mouse, 1 h post injection, n=5; for Tumour uptake, SK-RC-52: mean ± SD; for Tumour-to-blood ratio, SK-RC-52 / Tumour-to-duodenum ratio / Tumour-to-heart ratio / Tumour-to-kidneys ratio / Tumour-to-liver ratio / Tumour-to-lung ratio / Tumour-to-muscle ratio / Tumour-to-pancreas ratio / Tumour-to-spleen ratio / Tumour-to-stomach ratio: SK-RC-52
Outline: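 Female athymic BALB/c nu/nu mice (6–8 weeks) received 2x10^6 SK-RC-52 cells s.c. in the left flank. Cells were grown in RPMI 1640 with 10% FCS and 1% glutamine. The 68Ga-labelled test compound (15 MBq in 0.3 ml PBS with 0.5% BSA, pH 7.4) was injected via the tail vein into awake, heat-lamp-warmed mice. After CO2/O2 euthanasia, tissues were dissected, weighed and gamma-counted against 1% standards, giving %ID/g.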

αvβ3 integrin = conditions: cited from earlier work

Structure (SMILES): N=C(N)NCCC[C@@H]1NC(=O)[C@H](CCCCNC(=O)CCOCCOCCOCCOCCNC(=O)CCP(=O)(O)CN2CCN(CP(=O)(O)CCC(=O)NCCOCCOCCOCCOCCC(=O)NCCCC[C@@H]3NC(=O)[C@@H](Cc4ccccc4)NC(=O)[C@H](CC(=O)O)NC(=O)CNC(=O)[C@H](CCCNC(=N)N)NC3=O)CCN(CP(=O)(O)CCC(=O)NCCOCCOCCOCCOCCC(=O)NCCCC[C@@H]3NC(=O)[C@@H](Cc4ccccc4)NC(=O)[C@H](CC(=O)O)NC(=O)CNC(=O)[C@H](CCCNC(=N)N)NC3=O)CC2)NC(=O)[C@@H](Cc2ccccc2)NC(=O)[C@H](CC(=O)O)NC(=O)CNC1=O (single isomer, unassigned) [^68Ga-TRAP-(RGD)3, metal not drawn]
Tumour uptake, FaDu [1]: 1.0±0.2 %ID/g | Tumour-to-blood ratio, FaDu [1]: 5.8±0.9 | Tumour-to-duodenum ratio [1]: 0.3±0.07 | Tumour-to-heart ratio [1]: 4.4±1.4 | Tumour-to-kidneys ratio [1]: 0.5±0.1 | Tumour-to-liver ratio [1]: 0.8±0.2 | Tumour-to-lung ratio [1]: 1.5±0.4 | Tumour-to-muscle ratio [1]: 4.8±1.2 | Tumour-to-pancreas ratio [1]: 4.6±1.0 | Tumour-to-spleen ratio [1]: 0.9±0.2 | Tumour-to-stomach ratio [1]: 0.8±0.2 | tissue uptake at 1 h [2]: 0.7 ± 0.1 %ID/g | Tumour uptake, SK-RC-52 [3]: 4.4±0.8 %ID/g | Tumour-to-blood ratio, SK-RC-52 [3]: 38.5±3.8 | Tumour-to-duodenum ratio [3]: 1.4±0.4 | Tumour-to-heart ratio [3]: 15.3±2.3 | Tumour-to-kidneys ratio [3]: 1.1±0.1 | Tumour-to-liver ratio [3]: 3.0±0.5 | Tumour-to-lung ratio [3]: 4.8±0.9 | Tumour-to-muscle ratio [3]: 20.9±3.6 | Tumour-to-pancreas ratio [3]: 17.3±3.7 | Tumour-to-spleen ratio [3]: 3.0±0.5 | Tumour-to-stomach ratio [3]: 3.0±0.7 | Tumour targeting compared to monomeric RGD peptides (αvβ3 integrin): improved tumour targeting

tissue uptake at 1 h [2]: 2.2 ± 0.3 %ID/g
Structure (SMILES): C/C1=C/C(=O)N(O)CCC[C@H](NC(=O)CCC(=O)NCCCC[C@@H]2NC(=O)[C@@H](Cc3ccccc3)NC(=O)[C@H](CC(=O)O)NC(=O)CNC(=O)[C@H](CCCNC(=N)N)NC2=O)C(=O)OCC/C(C)=C\C(=O)N(O)CCC[C@H](NC(=O)CCC(=O)NCCCC[C@@H]2NC(=O)[C@@H](Cc3ccccc3)NC(=O)[C@H](CC(=O)O)NC(=O)CNC(=O)[C@H](CCCNC(=N)N)NC2=O)C(=O)OCC/C(C)=C\C(=O)N(O)CCC[C@H](NC(=O)CCC(=O)NCCCC[C@@H]2NC(=O)[C@@H](Cc3ccccc3)NC(=O)[C@H](CC(=O)O)NC(=O)CNC(=O)[C@H](CCCNC(=N)N)NC2=O)C(=O)OCC1 [^68Ga-FSC-(RGD)3, metal not drawn]
Tumour uptake, FaDu [1]: 1.9±0.3 %ID/g | Tumour-to-blood ratio, FaDu [1]: 3.5±0.6 | Tumour-to-duodenum ratio [1]: 0.4±0.08 | Tumour-to-heart ratio [1]: 2.4±0.4 | Tumour-to-kidneys ratio [1]: 0.4±0.05 | Tumour-to-liver ratio [1]: 0.8±0.1 | Tumour-to-lung ratio [1]: 0.9±0.1 | Tumour-to-muscle ratio [1]: 3.6±0.6 | Tumour-to-pancreas ratio [1]: 3.0±0.4 | Tumour-to-spleen ratio [1]: 0.6±0.06 | Tumour-to-stomach ratio [1]: 0.6±0.1 | Tumour uptake, SK-RC-52 [3]: 12.5±2.5 %ID/g | Tumour-to-blood ratio, SK-RC-52 [3]: 30.7±8.1 | Tumour-to-duodenum ratio [3]: 1.5±0.4 | Tumour-to-heart ratio [3]: 12.4±3.2 | Tumour-to-kidneys ratio [3]: 1.9±0.3 | Tumour-to-liver ratio [3]: 2.5±0.2 | Tumour-to-lung ratio [3]: 4.8±0.9 | Tumour-to-muscle ratio [3]: 17.2±3.2 | Tumour-to-pancreas ratio [3]: 17.9±3.5 | Tumour-to-spleen ratio [3]: 2.6±0.5 | Tumour-to-stomach ratio [3]: 2.6±0.3 | Tumour targeting compared to monomeric RGD peptides (αvβ3 integrin): improved tumour targeting
